Measured values: ChEMBL document CHEMBL3232882, “N-Acyl-phosphoramidates as potential novel form of gemcitabine prodrugs” (Bioorg Med Chem, 2014)

Experiments:
HeLa [1] = assay: Cytotoxicity against human HeLa cells assessed as reduction of cell survival after 72 hrs by MTT assay; assay type: functional, cell-based
Summary of the method: (§1)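 HeLa seeded at 7×10^3 and CFPAC at 10^4 per well in RPMI 1640 with 10% FCS under 5% CO2. After 24 h, exposure to compounds (aqueous 100 mM stock; final 1 mM to 1×10^-6 mM) for 72 or 96 h. MTT 2 h, formazan dissolved in 20% SDS/50% DMF pH 4.7, A570/650. Untreated cells = 100%; IC50 from dose-response curves, 2 independent experiments in triplicate.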

[2] = target: T1, Adenosine 5'-monophosphoramidase HINT1 (Homo sapiens, UniProt P49773); assay: Drug metabolism in human K562 cell lysate assessed as HINT-1-mediated compound formation by measuring retention time at 1 mM after 22 hrs by RP-HPLC analysis relative to control; assay type: ADME, cell-based; settings: k562, 22 h, 1000 µM
T1 sequence (P49773 whole entry): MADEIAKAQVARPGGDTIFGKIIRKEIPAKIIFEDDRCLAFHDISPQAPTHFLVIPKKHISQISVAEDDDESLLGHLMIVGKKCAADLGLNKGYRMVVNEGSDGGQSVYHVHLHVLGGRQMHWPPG
Summary of the method: (§2)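 K562 lysate from confluent cells, scraped and sonicated in PBS with protease inhibitors. Substrate 1 mM in 20 mM Na-HEPES pH 7.2, 0.5 mM MgCl2, with lysate protein, 22 h at 37 °C. Quenched on ice, heat-denatured, centrifuged. Supernatant analysed by C18 RP-HPLC (0–8% acetonitrile in 0.1 M TEAB pH 7.4, 20 min) at 260 nm. Peaks integrated; products identified by co-injection; mean ± SE, at least duplicate.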

CFPAC-1 [3] = assay: Cytotoxicity against human CFPAC-1 cells assessed as reduction of cell survival after 96 hrs by MTT assay; assay type: functional, cell-based; settings: CFPAC-1, 96 h; summary of the method: as §1
[4] = target: T1, Adenosine 5'-monophosphoramidase HINT1; assay: Drug level in human K562 cell lysate treated with 1 mM gemcitabine 5'-phosphoramidate assessed as HINT-1-mediated compound formation after 22 hrs by RP-HPLC analysis relative to control; assay type: ADME, cell-based; settings: k562, 22 h; summary of the method: as §2
K562 = assay: Cytotoxicity against human K562 cells assessed as reduction of cell survival after 48 hrs by MTT assay; assay type: functional, cell-based; settings: K562, 48 h
Summary of the method: (§3)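 HUVEC (from fresh umbilical cords, gelatin-coated dishes, RPMI 1640 with 20% FBS, heparin, ECGF) and K562 (RPMI 1640, 10% FCS) were seeded at 7×10^3 per well. After 24 h, exposure for 48 h to compounds from 100 mM aqueous stock, final 1 mM down to 1×10^-6 mM. MTT read at 570/650 nm; untreated = 100%; IC50 from dose-response curves, mean of 2 experiments in triplicate.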

HeLa [5] = assay: Cytotoxicity against human HeLa cells assessed as reduction of cell survival after 96 hrs by MTT assay; assay type: functional, cell-based; summary of the method: as §1
CFPAC-1 [6] = assay: Cytotoxicity against human CFPAC-1 cells assessed as reduction of cell survival after 72 hrs by MTT assay; assay type: functional, cell-based; settings: CFPAC-1, 72 h; summary of the method: as §1
HUVEC = assay: Cytotoxicity against HUVEC assessed as cell after 48 hrs by MTT assay; assay type: cell-based; settings: Homo sapiens; summary of the method: as §3
[7] = target: T1, Adenosine 5'-monophosphoramidase HINT1; assay: Drug metabolism in human K562 cell lysate assessed as HINT-1-mediated gemcitabine 5'-monophosphate formation at 1 mM after 22 hrs by RP-HPLC analysis relative to control; assay type: ADME, cell-based; settings: k562, 22 h, 1000 µM; summary of the method: as §2
[8] = target: T2, Adenosine 5'-monophosphoramidase HINT1 (Oryctolagus cuniculus, UniProt P80912); assay: Drug metabolism assessed as recombinant rabbit HINT1-mediated hydrolysis of NH2-pdFdC to pdFdC per ug protein at 0.2 mM by RP-HPLC analysis; assay type: ADME; settings: 200 µM
T2 sequence (P80912 whole entry): as the sequence (P49773 whole entry) above, with R37Q, V65A, D69A, N91K, H122N counted along it
Summary of the method: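 Recombinant Hint-1 expressed in E. coli BL21 from pSGA02-HINT, purified by AMP-agarose affinity; hydrolysis of NH2-pdFdC to pdFdC at 0.2 mM substrate, activity expressed per µg protein; products followed by RP-HPLC on C18 column with acetonitrile gradient in 0.1 M triethylammonium bicarbonate, pH 7.4, peak areas integrated.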

[9] = target: T1, Adenosine 5'-monophosphoramidase HINT1; assay: Drug metabolism in human K562 cell lysate assessed as HINT-1-mediated gemcitabine formation at 1 mM after 22 hrs by RP-HPLC analysis relative to control; assay type: ADME, cell-based; settings: k562, 22 h, 1000 µM; summary of the method: as §2
[10] = target: T2, Adenosine 5'-monophosphoramidase HINT1; assay: Drug metabolism assessed as recombinant rabbit HINT1-mediated hydrolysis of NH2-pdFdC to pdFdC per ug protein at 1 mM by RP-HPLC analysis; assay type: ADME; settings: 1000 µM
[11] = target: T1, Adenosine 5'-monophosphoramidase HINT1; assay: Drug metabolism in human K562 cell lysate assessed as HINT-1-mediated compound dephosphorylation at 1 mM after 22 hrs by RP-HPLC analysis relative to control; assay type: ADME, cell-based; settings: k562, 22 h, 1000 µM; summary of the method: as §2

Retention_time [2] [min]	Drug metabolism [4]	Drug metabolism [7]	Drug metabolism [8] [nmol/min/µg]	Drug metabolism [9]	Drug metabolism [10] [nmol/min/µg]	Drug metabolism [11]	SMILES	IC50 (HeLa [1]) [nM]	IC50 (CFPAC-1 [3]) [nM]	IC50 (K562) [nM]	IC50 (HeLa [5]) [nM]	IC50 (CFPAC-1 [6]) [nM]	IC50 (HUVEC) [nM]
11.8	metabolite_detected						Nc1ccn([C@@H]2O[C@H](CO)[C@@H](O)C2(F)F)c(=O)n1 [GEMCITABINE]	10000	350	50	900	470	3
10.6		metabolite_detected	0.88	metabolite_detected	1.88		Nc1ccn([C@@H]2O[C@H](COP(N)(=O)O)[C@@H](O)C2(F)F)c(=O)n1						
11.1	metabolite_detected					metabolite_detected	Nc1ccn([C@@H]2O[C@H](COP(=O)(O)O)[C@@H](O)C2(F)F)c(=O)n1						
